Source: PubChem BioAssay (Sanford-Burnham Center for Chemical Genomics)
An excerpt weighted towards active compounds, which were near 3% of everything screened.
UBC13 inh – UBC13 polyubiquitin chain formation inhibitors, primary screen, biochemical, TR-FRET, uHTS. inhibition, % at 20 µM. actives 0.47% (n = 330,000). Ubiquitin-conjugating enzyme E2 N (Homo sapiens), P61088; in the data active = inhibition above about 45%, passing the limit was not always enough
Target sequence (P61088 whole entry, looked up): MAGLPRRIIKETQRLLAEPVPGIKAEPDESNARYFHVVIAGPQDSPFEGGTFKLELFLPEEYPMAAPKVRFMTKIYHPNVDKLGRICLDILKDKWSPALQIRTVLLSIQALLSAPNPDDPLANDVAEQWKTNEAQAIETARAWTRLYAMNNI
SENP6 inh – SENP6 protease inhibitors, primary screen, biochemical, luminescence, uHTS. AID 2599, 2010. actives 1.8% (n = 330,000). Recombinant SENP6 catalytic domain, aminoluciferin luminescence. Sentrin-specific protease 6 (Homo sapiens), Q9GZR1. inhibition, % at 10 µM;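 active = inhibition above about 50% at the single tested dose, limit read from the data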;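 note: plate controls were DMSO wells with enzyme for no effect and DMSO wells lacking enzyme for full effect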
SENP7 inh – SENP7 protease inhibitors, primary screen, biochemical, luminescence, uHTS; Sentrin-specific protease 7 (Homo sapiens), Q9BQF6; recombinant SENP7, Z-RLRGG-aminoluciferin luminescence, 40 min; inhibition, % at 5 µM; actives 1.5% (n = 330,000); AID 434973, 2010;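 active = inhibition above about 50% at the single test dose, limit read from the data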;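 note: plate controls were DMSO with enzyme for no effect and no enzyme buffer wells for full effect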
Apaf1 inhib – inhibitors of human Apaf-1 apoptosome, primary screen, biochemical, DEVD-Rh110 fluorescence, uHTS; Apoptotic protease-activating factor 1 (Homo sapiens), O14727; reconstituted apoptosome caspase-3 activity; inhibition, % at 20 µM; actives 0.71% (n = 330,000); AID 489030, 2010; active = inhibition of at least 40% at 20 µM;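 note: plate controls were DMSO wells for no effect and DEVD-CHO caspase inhibitor wells for full effect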
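Material: cell-free apoptosome with Apaf-1, procaspase-3 and caspase-9; Buffer or medium: Hepes pH 7.5 with detergent and BSA; Reagent: cytochrome c trigger plus (Z-DEVD)2-Rh110 caspase-3 substrate; Times: compound with Apaf-1, dATP, procaspase-3 30 min, then 50 min reaction, room temperature; Technique: Rh110 fluorescence intensity.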
SENP8 block-1 – SENP8 protease inhibitors, primary screen, biochemical, luminescence | actives 1.2% (n = 330,000) | inhibition, % at 10 µM | purified SENP8, Z-RLRGG-aminoluciferin cleavage | AID 2540, 2010; in the data active = inhibition above about 50%
Target sequence (Q96LD8 whole entry, looked up): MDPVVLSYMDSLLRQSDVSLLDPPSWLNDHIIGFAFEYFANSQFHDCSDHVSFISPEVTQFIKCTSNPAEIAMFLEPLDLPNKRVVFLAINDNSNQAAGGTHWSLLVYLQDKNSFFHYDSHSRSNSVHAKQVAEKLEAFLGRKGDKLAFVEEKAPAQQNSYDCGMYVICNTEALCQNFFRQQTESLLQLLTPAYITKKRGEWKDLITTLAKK
SENP8 block-2 – human SENP8 protease inhibitors, primary screen, biochemical, fluorescence, Nedd8 protein substrate, uHTS. Sentrin-specific protease 8 (Homo sapiens), Q96LD8. recombinant SENP8. inhibition, % at 20 µM. actives 0.64% (n = 360,000). AID 602440, 2012; in the data active = inhibition mostly above about 40%, no sharp cut-off; inactive = mostly below about 27%
SENP8 conf – SENP8 protease inhibitors, retest, confirmation, biochemical, luminescence, single concentration; shares compounds with SENP7 inh; AID 488912, 2010; actives 40% (n = 6,200); inhibition, % at 12.5 µM; Recombinant SENP8, Z-RLRGG-aminoluciferin luminescence, 60 min;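 active = mean inhibition across replicates above about 50%, limit read from the data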
SENP6 confirm – SENP6 protease inhibitors, confirmation, biochemical, luminescence, single concentration. recombinant SENP6, Z-RLRGG-aminoluciferin luminescence. shares compounds with SENP7 inh. actives 58% (n = 6,200). inhibition, % at 12.5 µM
SENP7 confirm – SENP7 protease inhibitors, retest, confirmation, biochemical, luminescence, single concentration; recombinant SENP7, Z-RLRGG-aminoluciferin luminescence, 40 min; actives 69% (n = 6,200); shares compounds with SENP7 inh; AID 488917, 2010; inhibition, % at 12.5 µM
Casp3 select – caspase-3 protease inhibitors, confirmation, selectivity assay for SENP inhibitor project, biochemical, single concentration. actives 60% (n = 6,200). shares compounds with SENP7 inh. purified caspase-3, Z-DEVD-aminoluciferin luminescence, 60 min. inhibition, % at 12.5 µM;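 active = mean inhibition above about 50%, limit read from the data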;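 note: plate controls were enzyme with DMSO for no effect and wells without caspase-3 for full effect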
Target sequence (P42574 28-227 limits assumed): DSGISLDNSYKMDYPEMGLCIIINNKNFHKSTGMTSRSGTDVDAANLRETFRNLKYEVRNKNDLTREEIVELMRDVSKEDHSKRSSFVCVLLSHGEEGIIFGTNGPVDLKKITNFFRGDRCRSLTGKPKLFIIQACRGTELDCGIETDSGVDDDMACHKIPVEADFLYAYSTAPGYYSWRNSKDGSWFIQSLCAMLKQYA
SENP luc ctr – interferes with luciferase luminescence in SENP counter-screen; shares compounds with SENP7 inh; Pre-incubated SENP8/Z-RLRGG-aminoluciferin, luciferase luminescence interference; inhibition, % at 12.5 µM; actives 39% (n = 6,200);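 active = mean inhibition above about 50% when retested at one dose, limit read from the data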;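 note: plate controls were DMSO wells with completed reaction for no effect and substrate without enzyme for full effect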
* marks the source's active call; other numbers are inactive results; i = inactive; x = no result given.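 Rule for the calls, unless noted: active = mean inhibition above about 50% in the one-dose retest (limit read from the data); inactive = the rest.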

SMILES	UBC13 inh	SENP6 inh	SENP7 inh	Apaf1 inhib	SENP8 block-1	SENP8 block-2	SENP8 conf	SENP6 confirm	SENP7 confirm	Casp3 select	SENP luc ctr
O=C(Nc1cc(C(F)(F)F)cc(C(F)(F)F)c1)[C@H]1O[C@@H](n2ccc(=O)[nH]c2=O)[C@H](O)[C@@H]1O	x	x	x	x	x	24	x	x	x	x	x
Cc1nn(CC(=O)O)c(C)c1Cl	0	1	95*	-19	7	10	-10	-3	-6	2	4
Cc1[nH]n(C2=NCCS2)c(=O)c1N=Nc1cccc(C(F)(F)F)c1	-38	74*	31	-2	19	30	35	30	26	48	4
CN(C)/C=N/C(=S)Nc1ccc(Cl)c(Cl)c1	18	60*	38	12	13	18	62*	61*	85*	58*	9
C/C=C1\COC(C(=O)NCc2ccccc2)(C(F)(F)F)C=C1C=C1CCCCC1 (centres undefined)	4	2	-2	8	-9	5	x	x	x	x	x
CC1=C(C(=O)N2CCOCC2)CC(CC(=O)NC2CCCCC2)C(=O)N1Cc1ccc(F)cc1 (centres undefined)	x	x	x	x	x	11	x	x	x	x	x
O=C(CN1CCCC1)N1c2ccccc2C=Cc2ccccc21	3	-1	-1	-8	-1	-3	x	x	x	x	x
CCCCNC(=O)c1c(N)[nH]c(C(=O)c2ccccc2)c1-c1ccc(Cl)cc1	x	x	x	x	x	20	x	x	x	x	x
CC(=O)N1CCN(Cc2cc(=O)oc3cc(C)cc(C)c23)CC1	x	x	x	x	x	16	x	x	x	x	x
O=C(Nc1ccc(-c2cn3ccccc3n2)cc1)c1ccco1	-1	71*	59*	0	42	-43	59*	58*	85*	79*	69*
O=C(O/N=C1/CCCc2occc21)c1ccccc1	-8	89*	95*	0	84*	25	-20	84*	98*	92*	54*
O=C(Nc1scc(-c2ccccc2)c1C(=O)O)c1ccco1	1	71*	44	8	47	-94	62*	60*	87*	83*	76*
CC1(C)C=Cc2c(ccc3c2OC[C@H](c2ccc(O)cc2O)C3)O1	23	-20	6	10	-8	16	x	x	x	x	x
CCOc1ccc(/C=N/Nc2cc(C)nc(N3CCOCC3)n2)cc1	1	-20	2	-8	-3	26	x	x	x	x	x
Cc1cccc(/C(N)=N/OC(=O)c2ccc3c(c2)OCO3)c1	2	98*	100*	2	97*	7	100*	100*	103*	98*	99*
O=C(Nc1ccc(Cl)cc1)/C(=C/c1cccc(O)c1)c1nc2ccccc2s1	2	-17	-6	21	-7	-22	x	x	x	x	x
CC(=O)c1c(C)oc2ccc(OCc3ccccc3)cc12	5	55*	33	11	34	10	31	29	68*	24	16
COc1ccc(-c2cn3cc(C)ccc3n2)cc1OC	-13	57*	16	18	36	-333	68*	65*	90*	89*	78*
O=C(Nc1ccccc1C(=O)O)c1ccc(NC(=O)C2CCCO2)cc1 (centres undefined)	0	47	26	5	25	1	x	x	x	x	x
O=C(Nc1ccc(F)cc1)C(c1cc2ccccc2o1)N1CCN(C(=O)c2ccco2)CC1 (centres undefined)	x	x	x	x	x	19	x	x	x	x	x
CCOC(=O)C1CCCN(C(=O)c2cccc(S(=O)(=O)NCc3ccccc3)c2)C1 (centres undefined)	x	x	x	x	x	28	x	x	x	x	x
O=S1(=O)CC(N2CCN(CC3CC3)CC2)CN1C1CCCCC1 (centres undefined)	x	x	x	x	x	19	x	x	x	x	x
Cn1c2ccccc2c2ccc3c(c21)C(=O)C=CC3=O	x	x	x	x	x	-472	x	x	x	x	x
O=C(NC1CCCC1)C1CCN(C(=O)c2ccc(Cl)cc2)CC1	2	0	8	1	3	5	x	x	x	x	x
CC(OC(=O)c1ccc(S(C)(=O)=O)c([N+](=O)[O-])c1)C(=O)NC1C2CC3CC(C2)CC1C3 (centres undefined)	x	x	x	x	x	12	x	x	x	x	x
SMILES	UBC13 inh	SENP6 inh	SENP7 inh	Apaf1 inhib	SENP8 block-1	SENP8 block-2	SENP8 conf	SENP6 confirm	SENP7 confirm	Casp3 select	SENP luc ctr
O=C(Nc1ccc(Cl)cc1)Nc1cccc(C(=O)O)c1	1	95*	97*	5	95*	14	99*	99*	104*	87*	98*
C/C(=N/OCc1ccc(Br)cc1)c1ccccn1	-12	-6	91*	14	82*	31	4	88*	100*	75*	49
O=C(OCC(=O)N1CCC(c2ccccc2)=N1)c1ccc([N+](=O)[O-])s1	-12	56*	15	52*	63*	25	37	74*	26	9	7
Cn1c(=NC(=O)c2ccc(S(=O)(=O)N3CCCc4ccccc43)cc2)sc2cc(S(C)(=O)=O)ccc21	-3	7	5	16	9	-86	x	x	x	x	x
CCOCCn1cnc2sc(C(=O)Nc3nc(C)c(C(=O)OCC)s3)c(C)c2c1=O	1	53*	83*	5	79*	x	10	5	10	3	4
CCOC(=O)N1CCN(C(=O)C(=O)Nc2sc3c(c2C(=O)O)CC(C)(C)OC3)CC1	-7	-7	8	4	3	7	x	x	x	x	x
CCCNC(=O)c1cc(C2CCCN(C(=O)c3ccccc3)C2)on1 (centres undefined)	x	x	x	x	x	-5	x	x	x	x	x
CC1=NN(C(N)=S)C(=O)C1N=Nc1ccc(Cl)cc1 (centres undefined)	-13	89*	77*	-13	86*	33	-1	72*	35	30	14
O=C(/C=C/c1ccco1)NC(=S)Nc1cccc(-c2nc3ccccc3s2)c1	-4	63*	5	-3	41	-38	20	17	7	19	-2
